CendR NRP1 mod: modulators of CendR peptide binding to NRP-1, primary screen, biochemical, fluorescence polarization, uHTS | Neuropilin-1 (Homo sapiens), O14786 | FAM-RPARPAR peptide binding to NRP-1 | inhibition, % at 25 µM | actives 0.85% (n = 360,000) | AID 602438, 2012;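 active means inhibition or corrected inhibition above about 18%, plus a signal ratio from 0.5 to 1.5, limit read from the data, passing the limit was not always enough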
PLCb3 inh: human PLC-beta3 inhibitors, primary screen, biochemical, fluorescence. inhibition, % at 12.2 µM. Purified PLC-beta3, fluorogenic substrate. actives 0.18% (n = 370,000). 1-phosphatidylinositol 4,5-bisphosphate phosphodiesterase beta-3 (Homo sapiens), Q01970; in the data active means inhibition above about 11%;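 further: 0% = median of compound wells on plate and 100% = full blocker control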
DDE Tn6 FP inh: inhibitors of Tn6 peptide binding to fibrin DD(E), primary screen, biochemical, fluorescence polarization, human fibrin, Tn6 probe. Fibrinogen beta chain (Homo sapiens), P02675. actives 0.21% (n = 370,000). Fibrin DD(E) TRITC-Tn6 fluorescence polarization displacement. inhibition, % at 8.3 µM;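 active means inhibition above a per-campaign cutoff: mean of compounds within control limits plus 3 SD, cut at about 15% in these data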;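 further: 0% = median of all compound wells on the plate and 100% = blocking peptide control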
Target sequence (P02675 whole entry, looked up): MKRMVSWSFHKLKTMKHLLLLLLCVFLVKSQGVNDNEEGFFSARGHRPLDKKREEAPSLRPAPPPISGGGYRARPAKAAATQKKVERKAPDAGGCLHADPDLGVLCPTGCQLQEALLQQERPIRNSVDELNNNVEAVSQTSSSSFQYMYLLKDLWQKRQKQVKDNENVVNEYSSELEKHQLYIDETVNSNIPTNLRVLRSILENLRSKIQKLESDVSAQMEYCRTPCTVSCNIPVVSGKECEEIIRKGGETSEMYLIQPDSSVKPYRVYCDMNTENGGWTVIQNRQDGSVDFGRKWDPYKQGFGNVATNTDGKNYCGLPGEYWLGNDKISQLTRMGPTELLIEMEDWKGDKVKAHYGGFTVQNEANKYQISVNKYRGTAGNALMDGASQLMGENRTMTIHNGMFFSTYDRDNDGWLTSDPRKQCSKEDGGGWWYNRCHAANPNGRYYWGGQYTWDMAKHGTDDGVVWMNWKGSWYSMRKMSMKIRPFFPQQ
Tn7 DDE FP: inhibitors of Tn7 peptide binding to fibrin DD(E), primary screen, biochemical, fluorescence polarization, human fibrin, Tn7 probe; inhibition, % at 8.3 µM; Fibrinogen beta chain (Homo sapiens), P02675; actives 0.13% (n = 370,000); AID 720508, 2013; FP displacement of FITC-Tn7 peptide from fibrin DD(E); 0% = median of compound wells per plate;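 active means inhibition above the mean of compounds falling within the control limits plus 3 SD of them, cut at about 14% in these data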;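 further: 0% = plate median of compound wells and 100% = 10 µM Aha-Tn7 peptide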
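Assay system: Human clot-derived fibrin DD(E) complex | Buffer or medium: Tris/NaCl/CaCl2 buffer, pH 7.8 | Repeats: One replicate per compound | Benchmarks: Aha-Tn7 high control | Measure: % inhibition scaled between sample-field median and high-control FP | Schedule: 10 min plus 3 h, room temperature | Signal: Fluorescence polarization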
PLCg1 inh: PLC-gamma1 enzyme inhibitors, primary screen, biochemical, fluorescence, purified enzyme | fluorogenic substrate | inhibition, % at 12.2 µM | actives 0.84% (n = 370,000) | AID 720700, 2013; in the data active means inhibition above about 9.5%
proKLK7 act: proKLK7 zymogen activators, primary screen, biochemical, fluorescence intensity; AID 652039, 2013; activation, % at 7 µM; actives 0.9% (n = 370,000); purified proKLK7, EDANS-DABCYL substrate fluorescence; 100% is mature enzyme control, 0% vehicle; Kallikrein-7 (Homo sapiens), P49862;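 active means activation above the mean of all tested compounds plus 3 SD, computed per campaign excluding outliers beyond control limits, cut at about 13% in these data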
proKLK7 act conf: proKLK7 zymogen activators, confirmation, biochemical, fluorescence intensity, triplicate; purified proKLK7, EDANS-DABCYL substrate fluorescence; scaled: vehicle 0, mature enzyme 100; shares compounds with proKLK7 act; activation, % at 7 µM; actives 68% (n = 3,200);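 active means activation, as change over the incubation, above the mean of all tested compounds plus 3 SD, cut at about 13% in these data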
EDANS-DABCYL int: EDANS-DABCYL substrate optical interference, artefact control for kallikrein-7 zymogen activator project, biochemical, fluorescence intensity, high throughput; AID 686952, 2013; actives 80% (n = 3,200); activation, % at 7 µM; no enzyme, 4 h; solvent 0%, active enzyme control 100%; shares compounds with proKLK7 act;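 active means activation above the all-compound mean plus 3 SD, ignoring values outside control-based bounds, cut at about 4.8% in these data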;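 further: value is the 4 h activation minus the activation read at time zero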
EDANS interf: EDANS fluorescence interference in dose response, no enzyme | shares compounds with proKLK7 act | EDANS-DABCYL peptide fluorescence interference | EC50, µM | actives 20% (n = 250) | AID 720493;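 active means compounds that raise the fluorescence signal in this interference counterscreen, with EC50 at or below 10 µM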;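 further: intact quenched peptide substrate alone read at 355 nm excitation and 520 nm emission; signal is fluorescence gain from T0 to T4 after four hours at room temperature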
Starred values were filed as active, the others as inactive. Only some compounds are listed: those with a hit (about 3% of all), similar ones and a draw of the others.

For CN(CCc1ccccc1)C(=O)c1ccc2c(c1)ncn2C1CCCCC1 the results were PLCb3 inh -2, DDE Tn6 FP inh -1, Tn7 DDE FP -7, PLCg1 inh 2 and proKLK7 act 0.
For CCCOc1nc2ccccc2cc1/C=C/C(=O)O the results were CendR NRP1 mod -8, PLCb3 inh -384, DDE Tn6 FP inh -2, Tn7 DDE FP 0, PLCg1 inh -322, proKLK7 act 17*, proKLK7 act conf 8 and EDANS-DABCYL int 11*.
`COC(=O)C1=CN(CC2CCCO2)C=C(C(=O)OC)C1c1cc(OC)c(OC)c(OC)c1` (stereo unspecified) gave CendR NRP1 mod -7, PLCb3 inh -473, DDE Tn6 FP inh 6, Tn7 DDE FP 1, PLCg1 inh -346, proKLK7 act 16*, proKLK7 act conf 0 and EDANS-DABCYL int 0.
Screening O=C1NC(C2CC3C=CC2C3)Nc2ccccc21 (stereo unspecified) returned CendR NRP1 mod -6, PLCb3 inh -484, DDE Tn6 FP inh 10, Tn7 DDE FP -5, PLCg1 inh -400, proKLK7 act 24*, proKLK7 act conf 25*, EDANS-DABCYL int 21* and EDANS interf >69.
For O=C(Nc1nc(-c2ccccc2)cs1)c1ccc(S(=O)(=O)N2CCc3ccccc32)cc1 the results were CendR NRP1 mod -8, PLCb3 inh -59, DDE Tn6 FP inh 10, Tn7 DDE FP -3, PLCg1 inh -38, proKLK7 act 14*, proKLK7 act conf 0 and EDANS-DABCYL int -2.
For COc1cc(C)ccc1C(=O)N1CCC(Oc2cccnc2)CC1 the results were PLCb3 inh -2, DDE Tn6 FP inh 4, Tn7 DDE FP 2, PLCg1 inh 1 and proKLK7 act 0.
For c1ccc(CCNc2ccnc3cc4ccccc4cc23)cc1 the results were CendR NRP1 mod 11, PLCb3 inh inactive, DDE Tn6 FP inh -1, Tn7 DDE FP -6, PLCg1 inh inactive, proKLK7 act 32*, proKLK7 act conf -36 and EDANS-DABCYL int -52.
Screening N#Cc1c(C(F)(F)F)cc(=O)n2c1[nH]c1ccccc12 returned CendR NRP1 mod 2, PLCb3 inh inactive, DDE Tn6 FP inh -2, Tn7 DDE FP 2, PLCg1 inh inactive, proKLK7 act 52*, proKLK7 act conf 64* and EDANS-DABCYL int 66*.
CCOC(=O)c1cc2c(=O)n3ccccc3nc2n(C(C)C)c1=NC(=O)c1ccco1 was read as CendR NRP1 mod -6, PLCb3 inh inactive, DDE Tn6 FP inh 7, Tn7 DDE FP -5, PLCg1 inh -469, proKLK7 act 44*, proKLK7 act conf 59* and EDANS-DABCYL int 51*.
Screening COc1ccccc1CNC(=O)N1CCN(Cc2nc3ccccc3c(=O)[nH]2)CC1 returned PLCb3 inh 0, DDE Tn6 FP inh -7, Tn7 DDE FP 2, PLCg1 inh -2 and proKLK7 act 0.
For COc1ccc(-c2cc(-c3nnc4sc(Cc5cccs5)nn34)[nH]n2)cc1 the results were PLCb3 inh -1, DDE Tn6 FP inh -5, Tn7 DDE FP 5, PLCg1 inh 1 and proKLK7 act 1.
Screening O=C(NCc1ccccc1)C1CCCN(C(=O)NCc2ccccc2)C1 (stereo unspecified) returned CendR NRP1 mod 12, PLCb3 inh -6, DDE Tn6 FP inh 6, Tn7 DDE FP -4, PLCg1 inh 0 and proKLK7 act 0.
For O=C(NC1=N[C@@]2(C=C3CCCCC3n3c(=O)n(-c4ccccc4)c(=O)n32)CN1Cc1ccccc1)c1ccccc1 (stereo partly specified) the results were PLCb3 inh -12, DDE Tn6 FP inh 2, Tn7 DDE FP 4, PLCg1 inh -7 and proKLK7 act 0.
`CC(=O)c1cc2c(cc1NS(=O)(=O)c1ccccc1C)OCO2` gave PLCb3 inh -9, DDE Tn6 FP inh 4, Tn7 DDE FP -4, PLCg1 inh -6 and proKLK7 act 0.
`CC1(C)CC(=O)C(N=Nc2cc(C(F)(F)F)ccc2Cl)=C(O)C1` gave CendR NRP1 mod 7, PLCb3 inh 2, DDE Tn6 FP inh -6, Tn7 DDE FP -6, PLCg1 inh 2 and proKLK7 act 0.
For Cn1c(Cc2cccs2)nnc1SCC(=O)Nc1ccc2cn[nH]c2c1 the results were PLCb3 inh 0, DDE Tn6 FP inh -6, Tn7 DDE FP -8, PLCg1 inh 6 and proKLK7 act -1.
Screening C[C@H]1[C@H](NC(=O)c2ccc(Cl)c(Cl)c2)CC[C@@]23CCCN2C(=O)CCC[C@@H]13 returned PLCb3 inh 3, DDE Tn6 FP inh 2, Tn7 DDE FP 3 and PLCg1 inh 0.
`CCOC(=O)c1cc(N2CCCCC2)nc2ccccc12` gave CendR NRP1 mod 4, PLCb3 inh -287, DDE Tn6 FP inh 7, Tn7 DDE FP -5, PLCg1 inh -194, proKLK7 act 17*, proKLK7 act conf 3 and EDANS-DABCYL int 4.9*.
O=S1(=O)c2c(NCc3ccco3)cccc2Oc2ccccc2CN1Cc1cn(Cc2cccc(F)c2)nn1 was read as PLCb3 inh -60, DDE Tn6 FP inh -4, Tn7 DDE FP -6, PLCg1 inh -37 and proKLK7 act -1.
COc1ccc(-c2cc3ccc(OC(C)C(=O)O)cc3oc2=O)cc1 (stereo unspecified) was read as CendR NRP1 mod 6, PLCb3 inh inactive, DDE Tn6 FP inh 5, Tn7 DDE FP -6, PLCg1 inh inactive, proKLK7 act 70*, proKLK7 act conf 70* and EDANS-DABCYL int 68*.

Screening data deposited in PubChem by several laboratories.
